In brackets after ≈: the same amount, converted by molar mass. Several values for one entry are separate records, joined by “and”; a condition that tells them apart may be missing. Identical values can stand only once.
What was measured:
Homo sapiens = organism: Homo sapiens; assay: Selectivity ratio of IC50 for PI3Kbeta (unknown origin) to IC50 for PI3Kdelta (unknown origin)
Outline: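 Ratio of each isoform's HTRF IC50 to the PI3Kδ HTRF IC50. Enzymes were preincubated 15 min with 4-fold compound dilutions in HEPES pH 7.0, MgCl2, DTT buffer. […] PIP2 was 5 µM for δ and 8 µM for α/β/γ. 60 min reaction, then EDTA quench with GRP-1 PH domain/APC/Eu detection. Four-parameter fit.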

[1] = Oral bioavailability in Sprague-Dawley rat at 3 mg/kg measured up to 7 hrs by LC-MS/MS analysis; type: ADME, organism-based; settings: in vivo, 7 h
Outline: (§1)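 Male Sprague Dawley rats, n = 2 per route, were dosed discretely at 3 mg/kg orally or 1 mg/kg intravenously. The dosing solution was DMSO/PEG200/water (5:45:50 v/v/v). Serial tail-vein blood samples were taken over 0–7 h, and parent compound was quantified by LC–MS/MS. Parameters were estimated by noncompartmental analysis.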

[2] = Volume of distribution at steady state in Sprague-Dawley rat at 3 mg/kg, po or 1 mg/kg, iv measured up to 7 hrs by LC-MS/MS analysis; type: ADME, organism-based; settings: in vivo, read-out: Vdss; outline: as §1
Albumin = Albumin (Homo sapiens, UniProt P02768); assay: Binding affinity to human serum albumin by HPLC analysis; type: ADME; settings: read-out: PB (converted)
[3] = Kinetic solubility in phosphate buffered saline at pH 7.4 after 1 hr by chemiluminescent nitrogen detection method; type: physicochemical; settings: read-out: Kinetic_solubility
Outline: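 The sample was then filtered, and the filtrate was quantified by calibrated flow-injection chemiluminescent nitrogen detection. Standard error was ±30 µM, and the upper limit was 500 µM from the 10 mM stock.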

[4] = Clearance in Sprague-Dawley rat at 1 mg/kg, iv measured up to 7 hrs by LC-MS/MS analysis relative to liver blood flow; type: ADME, organism-based; settings: in vivo
Outline: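 Male Sprague Dawley rats (n = 2/route), intravenous dose as a solution in DMSO/PEG200/water (5:45:50 v/v/v) at 2 mL/kg. Serial tail-vein blood sampling over 0–7 h. LC–MS/MS quantification of parent. Noncompartmental analysis.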

[5] = AUC(infinity) in Wistar Han rat at 1 mg/kg; type: ADME, organism-based; design: dose 1 mg/kg, time infinity; settings: in vivo
[6] = AUC(infinity) in Brown Norway rat acute OVA model of TH2-driven lung inflammation at 3 mg/kg, po pretreated for 30 mins followed by OVA challenge; type: ADME, organism-based; design: dose 3 mg/kg, time infinity, route oral; settings: in vivo
Outline: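 Male Brown Norway rats weighing 250–300 g were sensitised intraperitoneally with 10 μg OVA plus 20 mg Al(OH)₃ in 1 mL on days 1 and 7. On day 21 or 28 they were challenged intratracheally with 0.2 mL OVA under isoflurane. Compound was dosed orally 30 min before challenge. Blood exposure was measured in the same animals, with the 1 h post-dose concentration also recorded.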

[7] = Half life in Brown Norway rat acute OVA model of TH2-driven lung inflammation at 9 mg/kg, po pretreated for 30 mins followed by OVA challenge; type: ADME, organism-based; settings: in vivo
[8] = Drug uptake in blood of Brown Norway rat acute OVA model of TH2-driven lung inflammation at 9 mg/kg, po pretreated for 30 mins followed by OVA challenge measured 1 hr post dose; type: ADME, organism-based; settings: read-out: Drug uptake
Outline: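 Sensitized Brown Norway rats given oral compound 30 min before intratracheal OVA challenge. Blood concentration taken 1 h after dosing, i.e. 30 min after challenge.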

Aurora kinase B = Aurora kinase B (Homo sapiens, UniProt Q96GD4); assay: Inhibition of Aurora B (unknown origin)
[9] = target: Epidermal growth factor receptor (Homo sapiens, UniProt P00533); assay: Inhibition of EGFR (unknown origin)
Chain of Epidermal growth factor receptor (P00533 whole entry): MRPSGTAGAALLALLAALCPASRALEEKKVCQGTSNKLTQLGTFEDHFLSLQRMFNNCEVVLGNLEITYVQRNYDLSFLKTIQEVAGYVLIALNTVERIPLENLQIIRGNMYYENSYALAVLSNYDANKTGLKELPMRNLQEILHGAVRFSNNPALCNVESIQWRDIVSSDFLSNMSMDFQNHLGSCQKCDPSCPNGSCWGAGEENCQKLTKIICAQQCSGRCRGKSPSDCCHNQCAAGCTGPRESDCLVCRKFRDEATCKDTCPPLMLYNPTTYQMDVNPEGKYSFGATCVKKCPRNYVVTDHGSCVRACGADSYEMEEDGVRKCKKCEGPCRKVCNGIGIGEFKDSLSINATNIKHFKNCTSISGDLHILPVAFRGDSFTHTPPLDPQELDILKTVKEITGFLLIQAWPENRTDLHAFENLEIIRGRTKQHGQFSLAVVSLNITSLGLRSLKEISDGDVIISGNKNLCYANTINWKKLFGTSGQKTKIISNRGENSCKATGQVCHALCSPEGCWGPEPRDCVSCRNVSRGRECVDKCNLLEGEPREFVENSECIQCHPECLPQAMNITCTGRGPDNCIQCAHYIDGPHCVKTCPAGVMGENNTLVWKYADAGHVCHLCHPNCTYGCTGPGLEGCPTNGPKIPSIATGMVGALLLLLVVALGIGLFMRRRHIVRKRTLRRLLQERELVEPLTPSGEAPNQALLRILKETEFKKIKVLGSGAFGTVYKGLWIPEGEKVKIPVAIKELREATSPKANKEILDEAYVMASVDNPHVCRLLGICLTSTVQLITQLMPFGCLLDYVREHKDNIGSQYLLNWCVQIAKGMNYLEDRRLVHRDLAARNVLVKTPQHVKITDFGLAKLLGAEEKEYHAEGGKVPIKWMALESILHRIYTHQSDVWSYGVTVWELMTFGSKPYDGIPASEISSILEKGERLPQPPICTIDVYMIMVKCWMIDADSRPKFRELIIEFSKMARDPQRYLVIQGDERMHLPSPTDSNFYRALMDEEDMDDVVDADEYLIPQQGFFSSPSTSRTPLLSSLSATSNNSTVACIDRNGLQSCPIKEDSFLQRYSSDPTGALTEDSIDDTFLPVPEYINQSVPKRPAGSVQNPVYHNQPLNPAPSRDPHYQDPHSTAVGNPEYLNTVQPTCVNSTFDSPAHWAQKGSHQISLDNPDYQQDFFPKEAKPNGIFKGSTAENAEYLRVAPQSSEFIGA

[10] = target: Leucine-rich repeat serine/threonine-protein kinase 2 (Homo sapiens, UniProt Q5S007); assay: Inhibition of LRRK2 (unknown origin)
[11] = target: Rho-associated protein kinase 1 (Homo sapiens, UniProt Q13464); assay: Inhibition of ROCK1 (unknown origin)
[12] = target: Inhibitor of nuclear factor kappa-B kinase subunit beta (Homo sapiens, UniProt O14920); assay: Inhibition of IKK2 (unknown origin)
Chain of Inhibitor of nuclear factor kappa-B kinase subunit beta (O14920 whole entry, the tested form may be a part): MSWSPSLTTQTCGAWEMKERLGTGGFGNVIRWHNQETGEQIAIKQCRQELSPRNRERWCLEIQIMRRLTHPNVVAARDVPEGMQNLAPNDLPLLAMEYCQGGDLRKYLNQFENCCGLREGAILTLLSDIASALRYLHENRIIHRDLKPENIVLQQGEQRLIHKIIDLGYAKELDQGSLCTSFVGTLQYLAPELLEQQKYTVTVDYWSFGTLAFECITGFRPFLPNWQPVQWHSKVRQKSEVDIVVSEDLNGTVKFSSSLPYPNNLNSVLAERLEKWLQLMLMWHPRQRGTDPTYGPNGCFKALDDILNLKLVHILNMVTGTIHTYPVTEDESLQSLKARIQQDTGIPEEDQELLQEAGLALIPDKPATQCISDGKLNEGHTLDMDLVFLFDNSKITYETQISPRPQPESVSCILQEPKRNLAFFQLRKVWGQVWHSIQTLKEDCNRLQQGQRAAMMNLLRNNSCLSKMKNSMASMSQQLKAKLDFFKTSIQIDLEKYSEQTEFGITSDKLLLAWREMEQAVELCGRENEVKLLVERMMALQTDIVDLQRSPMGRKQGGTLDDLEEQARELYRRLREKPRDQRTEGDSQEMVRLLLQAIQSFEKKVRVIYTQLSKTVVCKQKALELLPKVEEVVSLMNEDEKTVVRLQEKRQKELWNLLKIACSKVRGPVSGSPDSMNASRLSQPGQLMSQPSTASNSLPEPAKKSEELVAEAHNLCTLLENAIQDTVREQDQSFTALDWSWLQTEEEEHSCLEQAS

[13] = target: Phosphatidylinositol 4-phosphate 3-kinase C2 domain-containing subunit beta (Homo sapiens, UniProt O00750); assay: Inhibition of PIK3C2B (unknown origin)
Chain of Phosphatidylinositol 4-phosphate 3-kinase C2 domain-containing subunit beta (O00750 whole entry, the tested form may be a part): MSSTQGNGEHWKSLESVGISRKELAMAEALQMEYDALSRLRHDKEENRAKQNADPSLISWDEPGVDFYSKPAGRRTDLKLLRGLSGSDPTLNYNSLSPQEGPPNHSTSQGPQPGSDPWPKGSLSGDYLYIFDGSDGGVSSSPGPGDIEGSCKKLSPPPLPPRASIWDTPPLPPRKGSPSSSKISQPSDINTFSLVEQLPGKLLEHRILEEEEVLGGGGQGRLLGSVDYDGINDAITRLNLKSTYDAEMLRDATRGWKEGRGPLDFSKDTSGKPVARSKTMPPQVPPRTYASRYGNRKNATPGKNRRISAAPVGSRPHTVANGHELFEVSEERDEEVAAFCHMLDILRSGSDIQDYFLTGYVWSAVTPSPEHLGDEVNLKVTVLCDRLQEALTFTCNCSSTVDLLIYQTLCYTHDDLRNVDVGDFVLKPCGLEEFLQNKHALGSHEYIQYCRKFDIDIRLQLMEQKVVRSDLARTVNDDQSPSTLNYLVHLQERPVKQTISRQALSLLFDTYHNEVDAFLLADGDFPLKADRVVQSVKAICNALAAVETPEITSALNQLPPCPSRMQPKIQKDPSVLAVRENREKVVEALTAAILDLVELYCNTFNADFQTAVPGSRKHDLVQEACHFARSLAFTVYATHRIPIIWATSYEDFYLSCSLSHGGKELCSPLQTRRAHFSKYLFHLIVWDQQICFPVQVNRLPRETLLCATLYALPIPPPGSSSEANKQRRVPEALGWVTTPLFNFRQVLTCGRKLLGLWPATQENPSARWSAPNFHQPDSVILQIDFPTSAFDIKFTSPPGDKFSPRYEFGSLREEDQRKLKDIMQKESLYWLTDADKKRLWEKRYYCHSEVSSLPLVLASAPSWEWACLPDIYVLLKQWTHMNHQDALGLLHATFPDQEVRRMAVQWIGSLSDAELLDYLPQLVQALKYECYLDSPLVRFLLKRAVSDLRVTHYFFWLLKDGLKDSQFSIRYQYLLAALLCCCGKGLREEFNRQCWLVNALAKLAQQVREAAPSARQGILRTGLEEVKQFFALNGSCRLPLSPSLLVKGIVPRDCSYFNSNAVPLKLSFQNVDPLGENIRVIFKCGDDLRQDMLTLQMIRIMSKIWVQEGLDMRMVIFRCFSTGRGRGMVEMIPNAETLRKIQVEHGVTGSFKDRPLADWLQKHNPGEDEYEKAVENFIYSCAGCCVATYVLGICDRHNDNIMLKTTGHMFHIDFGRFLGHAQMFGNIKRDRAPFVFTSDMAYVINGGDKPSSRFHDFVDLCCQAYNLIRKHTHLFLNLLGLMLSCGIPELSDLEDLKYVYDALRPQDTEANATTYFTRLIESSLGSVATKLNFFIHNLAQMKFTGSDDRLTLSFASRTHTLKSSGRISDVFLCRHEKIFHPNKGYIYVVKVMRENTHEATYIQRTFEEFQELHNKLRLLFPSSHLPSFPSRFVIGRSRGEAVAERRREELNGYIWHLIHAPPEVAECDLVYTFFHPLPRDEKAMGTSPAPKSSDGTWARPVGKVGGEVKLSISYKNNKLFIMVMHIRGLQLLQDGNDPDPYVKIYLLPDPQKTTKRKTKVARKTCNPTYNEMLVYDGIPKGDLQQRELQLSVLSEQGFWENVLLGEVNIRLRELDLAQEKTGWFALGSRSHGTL

Sphingosine kinase 1 = Sphingosine kinase 1 (Homo sapiens, UniProt Q9NYA1); assay: Inhibition of SPHK1 (unknown origin)
Sphingosine kinase 2 = Sphingosine kinase 2 (Homo sapiens, UniProt Q9NRA0); assay: Inhibition of SPHK2 (unknown origin)
Chain of Sphingosine kinase 2 (Q9NRA0 whole entry): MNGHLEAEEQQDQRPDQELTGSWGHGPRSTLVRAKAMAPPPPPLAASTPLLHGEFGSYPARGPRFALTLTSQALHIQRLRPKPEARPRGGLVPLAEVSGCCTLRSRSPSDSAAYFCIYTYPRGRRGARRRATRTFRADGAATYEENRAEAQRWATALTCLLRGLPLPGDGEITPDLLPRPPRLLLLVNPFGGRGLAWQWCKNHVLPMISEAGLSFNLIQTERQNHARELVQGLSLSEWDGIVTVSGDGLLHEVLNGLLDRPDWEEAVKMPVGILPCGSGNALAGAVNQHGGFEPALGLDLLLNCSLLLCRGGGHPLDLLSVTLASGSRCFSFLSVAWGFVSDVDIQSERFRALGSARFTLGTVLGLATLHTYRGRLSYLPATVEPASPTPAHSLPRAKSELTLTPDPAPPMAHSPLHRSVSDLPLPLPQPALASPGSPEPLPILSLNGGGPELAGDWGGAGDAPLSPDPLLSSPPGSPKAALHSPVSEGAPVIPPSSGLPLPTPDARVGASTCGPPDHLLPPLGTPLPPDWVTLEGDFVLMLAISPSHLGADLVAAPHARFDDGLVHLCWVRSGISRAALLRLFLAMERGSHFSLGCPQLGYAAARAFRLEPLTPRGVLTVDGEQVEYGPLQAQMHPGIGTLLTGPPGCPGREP

[14] = target: 3',5'-cyclic-AMP phosphodiesterase 4B (Homo sapiens, UniProt Q07343); assay: Inhibition of PDE4B (unknown origin)
Chain of 3',5'-cyclic-AMP phosphodiesterase 4B (Q07343 whole entry): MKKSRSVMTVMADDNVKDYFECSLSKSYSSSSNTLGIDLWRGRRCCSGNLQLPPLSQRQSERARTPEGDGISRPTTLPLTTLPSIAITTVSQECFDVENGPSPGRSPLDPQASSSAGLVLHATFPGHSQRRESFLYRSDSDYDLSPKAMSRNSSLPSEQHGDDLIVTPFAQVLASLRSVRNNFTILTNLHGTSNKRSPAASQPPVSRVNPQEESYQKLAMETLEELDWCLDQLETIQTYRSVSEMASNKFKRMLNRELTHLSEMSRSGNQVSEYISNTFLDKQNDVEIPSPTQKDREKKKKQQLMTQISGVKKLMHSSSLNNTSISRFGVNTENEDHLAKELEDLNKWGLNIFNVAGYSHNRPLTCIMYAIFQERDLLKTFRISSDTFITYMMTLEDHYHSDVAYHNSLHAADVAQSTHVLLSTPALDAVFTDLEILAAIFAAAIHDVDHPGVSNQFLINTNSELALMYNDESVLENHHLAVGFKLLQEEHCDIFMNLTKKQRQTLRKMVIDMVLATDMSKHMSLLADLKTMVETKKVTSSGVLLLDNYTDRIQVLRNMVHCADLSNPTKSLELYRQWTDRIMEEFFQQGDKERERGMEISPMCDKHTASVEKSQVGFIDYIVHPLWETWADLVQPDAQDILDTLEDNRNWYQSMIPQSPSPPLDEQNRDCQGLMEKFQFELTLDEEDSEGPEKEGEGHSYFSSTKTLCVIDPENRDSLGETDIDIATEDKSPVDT

[15] = target: DNA-dependent protein kinase catalytic subunit (Homo sapiens) (UniProt P78527); assay: Inhibition of DNA-PK (unknown origin)
[16] = target: T1, Phosphatidylinositol 4,5-bisphosphate 3-kinase catalytic subunit delta isoform (Homo sapiens, UniProt O00329)
T1 sequence (O00329 whole entry): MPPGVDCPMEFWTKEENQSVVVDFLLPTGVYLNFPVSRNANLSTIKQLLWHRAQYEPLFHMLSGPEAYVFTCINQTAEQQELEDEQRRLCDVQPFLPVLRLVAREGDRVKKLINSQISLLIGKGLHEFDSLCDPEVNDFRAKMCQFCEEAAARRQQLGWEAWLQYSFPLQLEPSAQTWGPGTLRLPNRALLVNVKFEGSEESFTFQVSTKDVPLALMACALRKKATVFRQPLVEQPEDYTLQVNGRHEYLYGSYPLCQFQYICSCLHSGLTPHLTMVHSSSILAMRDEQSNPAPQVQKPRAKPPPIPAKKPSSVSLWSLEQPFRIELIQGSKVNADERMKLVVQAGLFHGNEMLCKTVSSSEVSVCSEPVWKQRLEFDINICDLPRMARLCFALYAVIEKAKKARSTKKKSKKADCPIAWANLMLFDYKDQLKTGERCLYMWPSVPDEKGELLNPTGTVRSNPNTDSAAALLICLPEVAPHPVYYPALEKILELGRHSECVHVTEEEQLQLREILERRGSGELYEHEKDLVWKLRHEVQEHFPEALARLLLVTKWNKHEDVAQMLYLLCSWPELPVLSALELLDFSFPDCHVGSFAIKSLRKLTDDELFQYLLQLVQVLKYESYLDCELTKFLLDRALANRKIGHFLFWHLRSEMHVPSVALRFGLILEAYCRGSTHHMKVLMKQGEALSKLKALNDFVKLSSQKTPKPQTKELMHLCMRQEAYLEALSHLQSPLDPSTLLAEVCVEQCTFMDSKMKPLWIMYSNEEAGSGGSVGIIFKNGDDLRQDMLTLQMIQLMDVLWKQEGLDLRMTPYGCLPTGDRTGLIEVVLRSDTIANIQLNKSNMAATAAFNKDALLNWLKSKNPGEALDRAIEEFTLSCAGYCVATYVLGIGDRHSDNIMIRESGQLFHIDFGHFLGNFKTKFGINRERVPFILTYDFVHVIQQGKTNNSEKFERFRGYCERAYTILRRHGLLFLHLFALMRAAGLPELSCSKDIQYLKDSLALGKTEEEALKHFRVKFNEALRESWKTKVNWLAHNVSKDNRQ

With `COc1ncc(-c2cc3c(c(NC(=O)CN4CCOCC4)c2)COC3)cc1NS(C)(=O)=O` the Ratio IC50 (Homo sapiens) was 63, the F [1] was 54% and the Vd [2] was 1.1 L/kg. The fraction unbound (Albumin) was 0.36, the solubility kinetic at 1 h [3] was 185 µg/mL (≈ 400 µM) and the CL [4] was less than 20%. For the same compound, the AUC(0-inf) [5] was 673 ng·h/mL, the AUC(0-inf) [6] was 454 ng·h/mL and the half-life [7] was 6.8 h. It also gave a concentration at 1 h [8] of 1270 nM, an IC50 (Aurora kinase B) greater than 10 µM and an IC50 [9] greater than 10 µM. It also gave an IC50 [10] greater than 10 µM, an IC50 [11] greater than 10 µM and an IC50 [12] greater than 10 µM. It also gave an IC50 [13] greater than 10 µM, an IC50 (Sphingosine kinase 1) greater than 10 µM and an IC50 (Sphingosine kinase 2) greater than 10 µM. The IC50 [14] was greater than 10 µM, the pIC50(app) [15] was 5.6 and the IC50 [16] was 0.158 to 0.251 µM and 0.25 µM.
